# A number with no mark means an inactive call. The list shows a part of the results. Active and inactive are the calls of the source.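 How the source made its calls, unless noted: active means mean inhibition above 46.5%, the solvent-only control mean plus 3 SD; inactive means the rest.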
# What was measured:
# [1] = system: transactivating tegument protein VP16 (Human herpesvirus 1); test: compounds suppressing VP16-driven luciferase signal – cell-based, luminescence, single concentration, counter-screen for SRC2 inhibitor project (AID 652007; in the data active means inhibition above about 36%); conditions: cell-based VP16 transactivation luciferase reporter, at 8.9 µM, stronger effect = higher value
# [2] = target: Nuclear receptor coactivator 2 (Homo sapiens) (UniProt Q15596); test: inhibition of GAL4-SRC2 driven luciferase expression – cell-based, luminescence, HEK293, triplicate, confirmation (AID 652008); conditions: HEK293 GAL4-SRC2 luciferase reporter, at 8.9 µM, stronger effect = higher value;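 further: 0% = DMSO-treated cells and 100% = Gossypol at 36 µM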
# Chain of Nuclear receptor coactivator 2 (Homo sapiens) (Q15596 whole entry, looked up, the tested form may be a part): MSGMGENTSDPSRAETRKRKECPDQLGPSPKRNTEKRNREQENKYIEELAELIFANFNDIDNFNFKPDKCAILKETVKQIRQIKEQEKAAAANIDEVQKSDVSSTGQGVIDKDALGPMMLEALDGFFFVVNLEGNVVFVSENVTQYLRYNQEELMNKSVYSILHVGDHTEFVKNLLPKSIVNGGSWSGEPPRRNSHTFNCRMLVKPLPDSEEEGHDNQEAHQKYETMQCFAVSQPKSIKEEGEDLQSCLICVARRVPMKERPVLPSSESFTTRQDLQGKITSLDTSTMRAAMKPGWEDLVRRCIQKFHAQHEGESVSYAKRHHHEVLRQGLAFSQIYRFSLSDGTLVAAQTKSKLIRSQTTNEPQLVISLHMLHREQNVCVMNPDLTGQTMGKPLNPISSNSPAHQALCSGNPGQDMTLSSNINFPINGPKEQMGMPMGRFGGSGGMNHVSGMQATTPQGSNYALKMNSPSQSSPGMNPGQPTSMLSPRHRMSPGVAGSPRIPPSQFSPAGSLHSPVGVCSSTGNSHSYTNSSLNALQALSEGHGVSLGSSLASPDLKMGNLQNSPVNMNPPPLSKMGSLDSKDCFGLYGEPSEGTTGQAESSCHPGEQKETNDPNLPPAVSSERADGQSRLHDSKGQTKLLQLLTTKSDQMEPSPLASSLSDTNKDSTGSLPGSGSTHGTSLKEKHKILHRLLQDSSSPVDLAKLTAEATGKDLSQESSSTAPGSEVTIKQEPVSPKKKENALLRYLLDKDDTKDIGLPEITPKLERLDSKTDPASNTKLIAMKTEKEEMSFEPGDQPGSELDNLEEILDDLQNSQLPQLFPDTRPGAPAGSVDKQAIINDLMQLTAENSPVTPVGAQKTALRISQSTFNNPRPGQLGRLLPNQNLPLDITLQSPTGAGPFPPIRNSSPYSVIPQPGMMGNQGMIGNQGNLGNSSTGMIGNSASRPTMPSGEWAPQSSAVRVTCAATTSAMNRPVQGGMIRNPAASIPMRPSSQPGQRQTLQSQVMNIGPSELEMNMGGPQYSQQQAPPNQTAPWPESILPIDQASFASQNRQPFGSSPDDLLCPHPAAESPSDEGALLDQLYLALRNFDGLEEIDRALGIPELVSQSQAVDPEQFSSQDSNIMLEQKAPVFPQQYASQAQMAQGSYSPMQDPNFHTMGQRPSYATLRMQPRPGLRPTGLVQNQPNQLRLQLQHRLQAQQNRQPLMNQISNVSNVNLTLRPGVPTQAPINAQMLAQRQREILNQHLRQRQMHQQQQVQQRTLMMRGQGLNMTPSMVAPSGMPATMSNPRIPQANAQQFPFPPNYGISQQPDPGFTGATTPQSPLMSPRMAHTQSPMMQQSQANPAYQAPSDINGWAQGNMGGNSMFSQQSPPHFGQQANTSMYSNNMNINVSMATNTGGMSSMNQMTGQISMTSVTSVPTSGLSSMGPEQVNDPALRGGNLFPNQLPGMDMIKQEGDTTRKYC
# [3] = target: Oxysterols receptor LXR-beta (Homo sapiens) (UniProt P55055); test: nonspecific reporter activation via LXR – cell-based, luminescence, HEK293, H. contortus campaign, counter-screen for hcDAF-12 agonist project, confirmation (AID 743027;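 active means mean percent activation of the reporter above a cutoff set as the average over tested compounds plus their standard deviation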); conditions: HEK293 Gal4-LXR tk-luc reporter, 24 h, at 6.8 µM, stronger effect = higher value, normalized: DMSO 0%, positive control 100%
# Chain of Oxysterols receptor LXR-beta (Homo sapiens) (P55055 whole entry, looked up, the tested form may be a part): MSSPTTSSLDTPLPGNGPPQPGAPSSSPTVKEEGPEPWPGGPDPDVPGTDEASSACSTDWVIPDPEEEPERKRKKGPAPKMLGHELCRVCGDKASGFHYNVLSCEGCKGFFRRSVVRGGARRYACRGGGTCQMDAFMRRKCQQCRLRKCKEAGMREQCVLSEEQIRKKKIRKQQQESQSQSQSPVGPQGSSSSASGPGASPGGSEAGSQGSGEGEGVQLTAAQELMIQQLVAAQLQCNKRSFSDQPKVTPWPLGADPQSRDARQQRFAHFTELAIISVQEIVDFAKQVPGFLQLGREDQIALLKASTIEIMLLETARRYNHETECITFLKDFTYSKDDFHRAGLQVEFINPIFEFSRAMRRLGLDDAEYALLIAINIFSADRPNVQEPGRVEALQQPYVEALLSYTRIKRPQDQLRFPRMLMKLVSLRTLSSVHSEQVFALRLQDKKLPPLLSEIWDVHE
# Summary of the method: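 Assay system: HEK293 Gal4-LXR luciferase reporter cells; schedule: one-day compound treatment at 37 °C; signal: One-Glo luciferase luminescence; control set: DMSO and positive control; replicates: triplicate wells per compound; doses: 6.8 µM single dose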
# [4] = system: Nuclear hormone receptor DAF-12 (Haemonchus contortus); test: hcDAF-12 luciferase reporter activation, retest – cell-based, luminescence, HEK293, lit1-tk-luc, triplicate, confirmation (AID 743032;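 active means mean activation across triplicate tests above the threshold derived from the earlier primary screen, cut at about 5.5% in these data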;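 further: 0% = DMSO only wells and 100% = 3 µM Δ7-dafachronic acid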); conditions: HEK293 hcDAF-12 lit1-tk-luc reporter, at 6.8 µM, stronger effect = higher value
# [5] = system: DAF-12 nuclear receptor (Heterodera glycines), GAL4-LBD fusion; test: hgDAF-12 GAL4 fusion reporter activation, retest – cell-based, luminescence, HEK293, GAL4-LBD fusion, confirmation (AID 743050;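 active means mean activation over triplicate wells above the hit cutoff derived from the earlier primary screen, cut at about 11% in these data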;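 further: 0% = DMSO low control and 100% = 2 mM sodium butyrate high control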); conditions: HEK293 GAL4-hgDAF12 luciferase reporter, agonist mode; at 6.8 µM; stronger effect = higher value
# [6] = target: Oxysterols receptor LXR-beta (Homo sapiens) (UniProt P55055); test: nonspecific reporter activation via LXR – cell-based, luminescence, HEK293, H. glycines campaign, counter-screen for hgDAF-12 agonist project, confirmation (AID 743051;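 active means mean activation of the triplicate above a set limit carried over from the primary screen, none filed active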); conditions: HEK293 Gal4-LXR luciferase reporter, 24 h; at 6.8 µM; stronger effect = higher value
# Summary of the method: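 Test system – Gal4-LXR luciferase reporter HEK293 cells · Dosing – single nominal test compound dose of 6.8 µM · Times – 24 h compound exposure at 37 °C, 5% CO2 · Detection – luciferase luminescence · Evaluation – % activation versus DMSO and positive controls · Benchmarks – DMSO low control · Repeats – triplicate wells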
structure (smiles),measurement,setting,value
Oc1ccc(-[n+]2c(-c3ccccc3)cc(-c3ccccc3)cc2-c2ccccc2)cc1,inhibition,[1],35.3%
same,inhibition,[2],33.1%
CCOP(=O)(OCC)C1(O)C(=O)Nc2ccc(Br)cc21 (stereo not given),inhibition,[1],-7%
same,inhibition,[2],-5.26%
CCn1ccnc1CN1CCCC(C(=O)c2cccc(C(F)(F)F)c2)C1 (stereo not given),inhibition,[1],-3.5%
same,inhibition,[2],15.9%
Cc1ccc(N2C(=O)NC(=O)C(CCc3ccccn3)(Cc3ccc(F)cc3)C2=O)cc1 (stereo not given),inhibition,[1],-10.7%
same,inhibition,[2],7.3%
O=C(c1ccc(Cl)cc1)C1CCCN(Cc2cccc3ncccc23)C1 (stereo not given),inhibition,[1],14.6%
same,inhibition,[2],-6.97%
Cc1nc2cc(-c3cccc(F)c3)nn2c(C)c1CCC(=O)N1CCC2(CC1)OCCO2,inhibition,[1],-18.5%
same,inhibition,[2],40%
COc1ccc(C(=O)C2CN(C)CC2C(=O)c2ccc(OC)cc2)cc1 (stereo not given),activation,[3],-0.19%
same,activation,[4],0.28%
CC(C)(C)c1ccc(OC(=O)N2CCCCC2)cc1,activation,[5],14.1% (active)
same,activation,[6],0.52%
Nc1cccc(SC2CC(=O)N(c3ccc(Cl)cc3C(=O)c3ccccc3)C2=O)c1 (stereo not given),inhibition,[1],3.94%
same,inhibition,[2],17.3%
NC(=O)c1c(Br)n(C2OC(CO)C(O)C2O)c2ncnc(N)c12 (stereo not given),inhibition,[1],15.6%
same,inhibition,[2],35.3%
